Experimental data from ChEMBL document CHEMBL1141655, “Structure-activity relationships of Bak derived peptides: affinity and specificity modulations by amino acid replacement” (Eur J Med Chem, 2008).
pEC50: −log10 of the molar value.

How the values were obtained:
[1] = biological target: Apoptosis regulator Bcl-2 (Homo sapiens, UniProt P10415); assay: Binding affinity to recombinant Bcl-2 expressed in Escherichia coli BL21 by fluorescence polarization assay
Procedure, shortened: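 GST-Bcl-2 lacking C-terminal 21 residues, glutathione-resin purified, dialysed into 20 mM phosphate pH 7.4, 1 mM EDTA, 50 mM NaCl. Competition FP: fluorescein N-terminal Bak BH3 probe 15 nM, protein 1 µM, peptide final 10^-9 to 10^-4 M with 0.05% pluronic acid; 30 min room temperature; ex 485/em 535 nm, mP. EC50 from sigmoidal dose-response, n = 2, triplicate.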

[2] = biological target: Bcl-2-like protein 1 (Homo sapiens, UniProt Q07817); assay: Binding affinity to recombinant Bcl-XL expressed in Escherichia coli BL21 by fluorescence polarization assay
[3] = Selectivity ratio of EC50 for recombinant Bcl-2 to EC50 for recombinant Bcl-XL

Bcl-2-like protein 1, sequence (Q07817 whole entry): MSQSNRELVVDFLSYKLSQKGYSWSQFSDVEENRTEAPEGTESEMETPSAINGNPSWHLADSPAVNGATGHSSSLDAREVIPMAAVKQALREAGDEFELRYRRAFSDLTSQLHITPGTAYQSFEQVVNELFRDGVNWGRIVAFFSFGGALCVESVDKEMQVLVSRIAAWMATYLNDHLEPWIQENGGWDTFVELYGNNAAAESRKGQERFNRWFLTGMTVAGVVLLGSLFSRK
Apoptosis regulator Bcl-2, sequence (P10415 whole entry): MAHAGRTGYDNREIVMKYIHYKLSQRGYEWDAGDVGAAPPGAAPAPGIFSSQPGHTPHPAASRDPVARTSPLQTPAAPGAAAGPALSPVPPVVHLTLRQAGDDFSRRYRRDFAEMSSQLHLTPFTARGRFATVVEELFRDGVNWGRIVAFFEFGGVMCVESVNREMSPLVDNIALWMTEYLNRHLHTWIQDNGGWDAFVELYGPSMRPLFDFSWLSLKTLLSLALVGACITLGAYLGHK

| SMILES | pEC50 [1] | pEC50 [2] | Ratio EC50 [3] |
| --- | --- | --- | --- |
| CCCC[C@H](NC(=O)[C@H](CCC(N)=O)NC(=O)CN)C(=O)NCC(=O)N[C@@H](CCCN=C(N)N)C(=O)N[C@@H](CCC(N)=O)C(=O)N[C@@H](CC(C)C)C(=O)N[C@@H](C)C(=O)N[C@H](C(=O)N[C@H](C(=O)NCC(=O)N[C@@H](CC(=O)O)C(=O)N[C@@H](CC(=O)O)C(=O)N[C@H](C(=O)N[C@@H](CC(N)=O)C(=O)N[C@@H](CCCN=C(N)N)C(=O)O)[C@@H](C)CC)[C@@H](C)CC)[C@@H](C)CC | 6.12 | 7.15 |  |
| CC[C@H](C)[C@H](NC(=O)[C@H](C)NC(=O)[C@H](CCSC)NC(=O)[C@H](CCC(N)=O)NC(=O)[C@H](CCCNC(=N)N)NC(=O)CNC(=O)[C@@H](NC(=O)[C@H](CCC(N)=O)NC(=O)CN)C(C)C)C(=O)N[C@H](C(=O)NCC(=O)N[C@@H](CC(=O)O)C(=O)N[C@@H](CC(=O)O)C(=O)N[C@H](C(=O)N[C@@H](CC(N)=O)C(=O)N[C@@H](CCCNC(=N)N)C(=O)O)[C@@H](C)CC)[C@@H](C)CC |  |  | 21 |
| CCCC[C@H](NC(=O)[C@H](CCC(N)=O)NC(=O)CN)C(=O)NCC(=O)N[C@@H](CCCNC(=N)N)C(=O)N[C@@H](CCC(N)=O)C(=O)N[C@@H](CC(C)C)C(=O)N[C@@H](C)C(=O)N[C@H](C(=O)N[C@H](C(=O)NCC(=O)N[C@@H](CC(=O)O)C(=O)N[C@@H](CC(=O)O)C(=O)N[C@H](C(=O)N[C@@H](CC(N)=O)C(=O)N[C@@H](CCCNC(=N)N)C(=O)O)[C@@H](C)CC)[C@@H](C)CC)[C@@H](C)CC |  |  | 11 |
| CC[C@H](C)[C@H](NC(=O)[C@H](C)NC(=O)[C@H](CC(C)C)NC(=O)[C@H](CCC(N)=O)NC(=O)[C@H](CCCN=C(N)N)NC(=O)CNC(=O)[C@@H](NC(=O)[C@H](CCC(N)=O)NC(=O)CN)C(C)C)C(=O)N[C@@H](Cc1ccc(-c2ccccc2)cc1)C(=O)NCC(=O)N[C@@H](CC(=O)O)C(=O)N[C@@H](CC(=O)O)C(=O)N[C@H](C(=O)N[C@@H](CC(N)=O)C(=O)N[C@@H](CCCN=C(N)N)C(=O)O)[C@@H](C)CC | 4.68 | 5.90 |  |
| CC[C@H](C)[C@H](NC(=O)[C@H](C)NC(=O)[C@H](CC(C)C)NC(=O)[C@H](CCC(N)=O)NC(=O)[C@H](CCCNC(=N)N)NC(=O)CNC(=O)[C@@H](NC(=O)[C@H](CCC(N)=O)NC(=O)CN)C(C)C)C(=O)N[C@H](C(=O)NCC(=O)N[C@@H](CC(=O)O)C(=O)N[C@@H](CC(=O)O)C(=O)N[C@@H](Cc1ccc([N+](=O)[O-])cc1)C(=O)N[C@@H](CC(N)=O)C(=O)N[C@@H](CCCNC(=N)N)C(=O)O)[C@@H](C)CC | 5.10 | 6.23 | 13 |
| CC[C@H](C)[C@H](NC(=O)[C@H](C)NC(=O)[C@H](CC(C)C)NC(=O)[C@H](CCC(N)=O)NC(=O)[C@H](CCCNC(=N)N)NC(=O)CNC(=O)[C@H](Cc1ccc2ccccc2c1)NC(=O)[C@H](CCC(N)=O)NC(=O)CN)C(=O)N[C@H](C(=O)NCC(=O)N[C@@H](CC(=O)O)C(=O)N[C@@H](CC(=O)O)C(=O)N[C@H](C(=O)N[C@@H](CC(N)=O)C(=O)N[C@@H](CCCNC(=N)N)C(=O)O)[C@@H](C)CC)[C@@H](C)CC | 5.21 | 6.46 | 17 |
| CC[C@H](C)[C@H](NC(=O)[C@H](C)NC(=O)[C@H](Cc1ccc2ccccc2c1)NC(=O)[C@H](CCC(N)=O)NC(=O)[C@H](CCCNC(=N)N)NC(=O)CNC(=O)[C@@H](NC(=O)[C@H](CCC(N)=O)NC(=O)CN)C(C)C)C(=O)N[C@H](C(=O)NCC(=O)N[C@@H](CC(=O)O)C(=O)N[C@@H](CC(=O)O)C(=O)N[C@H](C(=O)N[C@@H](CC(N)=O)C(=O)N[C@@H](CCCNC(=N)N)C(=O)O)[C@@H](C)CC)[C@@H](C)CC | 4.77 | 6.90 | 133 |
| CC[C@H](C)[C@H](NC(=O)[C@H](C)NC(=O)[C@H](CC(C)C)NC(=O)[C@H](CCC(N)=O)NC(=O)[C@H](CCCNC(=N)N)NC(=O)CNC(=O)[C@@H](NC(=O)[C@H](CCC(N)=O)NC(=O)CN)C(C)C)C(=O)N[C@@H](Cc1ccc(-c2ccccc2)cc1)C(=O)NCC(=O)N[C@@H](CC(=O)O)C(=O)N[C@@H](CC(=O)O)C(=O)N[C@H](C(=O)N[C@@H](CC(N)=O)C(=O)N[C@@H](CCCNC(=N)N)C(=O)O)[C@@H](C)CC |  |  | 17 |
| CC[C@H](C)[C@H](NC(=O)[C@H](C)NC(=O)[C@H](CC(C)C)NC(=O)[C@H](CCC(N)=O)NC(=O)[C@H](CCCNC(=N)N)NC(=O)CNC(=O)[C@@H](NC(=O)[C@H](CCC(N)=O)NC(=O)CN)C(C)C)C(=O)N[C@H](C(=O)NCC(=O)N[C@@H](CC(=O)O)C(=O)N[C@@H](CC(=O)O)C(=O)N[C@@H](Cc1ccc(Cl)cc1)C(=O)N[C@@H](CC(N)=O)C(=O)N[C@@H](CCCNC(=N)N)C(=O)O)[C@@H](C)CC | 5.95 | 7.42 | 30 |
| CC[C@H](C)[C@H](NC(=O)[C@H](C)NC(=O)[C@H](CCSC)NC(=O)[C@H](CCC(N)=O)NC(=O)[C@H](CCCN=C(N)N)NC(=O)CNC(=O)[C@@H](NC(=O)[C@H](CCC(N)=O)NC(=O)CN)C(C)C)C(=O)N[C@H](C(=O)NCC(=O)N[C@@H](CC(=O)O)C(=O)N[C@@H](CC(=O)O)C(=O)N[C@H](C(=O)N[C@@H](CC(N)=O)C(=O)N[C@@H](CCCN=C(N)N)C(=O)O)[C@@H](C)CC)[C@@H](C)CC | 4.52 | 5.84 |  |
| CC[C@H](C)[C@H](NC(=O)[C@H](C)NC(=O)[C@H](CC(C)C)NC(=O)[C@H](CCC(N)=O)NC(=O)[C@H](CCCNC(=N)N)NC(=O)CNC(=O)[C@@H](NC(=O)[C@H](CCC(N)=O)NC(=O)CN)C(C)C)C(=O)N[C@@H](Cc1c[nH]c2ccccc12)C(=O)NCC(=O)N[C@@H](CC(=O)O)C(=O)N[C@@H](CC(=O)O)C(=O)N[C@H](C(=O)N[C@@H](CC(N)=O)C(=O)N[C@@H](CCCNC(=N)N)C(=O)O)[C@@H](C)CC | 5.55 | 6.43 | 7 |
| CC[C@H](C)[C@H](NC(=O)[C@H](C)NC(=O)[C@H](CC(C)C)NC(=O)[C@H](CCC(N)=O)NC(=O)[C@H](CCCNC(=N)N)NC(=O)CNC(=O)[C@@H](NC(=O)[C@H](CCC(N)=O)NC(=O)CN)C(C)C)C(=O)N[C@@H](Cc1ccccc1)C(=O)NCC(=O)N[C@@H](CC(=O)O)C(=O)N[C@@H](CC(=O)O)C(=O)N[C@H](C(=O)N[C@@H](CC(N)=O)C(=O)N[C@@H](CCCNC(=N)N)C(=O)O)[C@@H](C)CC |  | 5.67 |  |
| CC[C@H](C)[C@H](NC(=O)[C@H](C)NC(=O)[C@H](C)NC(=O)[C@H](CCC(N)=O)NC(=O)[C@H](CCCN=C(N)N)NC(=O)CNC(=O)[C@@H](NC(=O)[C@H](CCC(N)=O)NC(=O)CN)C(C)C)C(=O)N[C@H](C(=O)NCC(=O)N[C@@H](CC(=O)O)C(=O)N[C@@H](CC(=O)O)C(=O)N[C@H](C(=O)N[C@@H](CC(N)=O)C(=O)N[C@@H](CCCN=C(N)N)C(=O)O)[C@@H](C)CC)[C@@H](C)CC |  | 3.57 |  |
